Data taken from ChEMBL document CHEMBL1773048, “Synthesis of glycopeptide dendrimers, dimerization and affinity for Concanavalin A” (Bioorg Med Chem, 2011).
Where a SMILES comes first, the peptide text is derived from it. Bridges are numbered along the chain shown (N, C = ends). Roman numbers before positions name the chains, in order. [ ]: non-standard residue; d: D form. The star is where a group is joined. αMan = OC[C@H]1O[C@H](*)[C@@H](O)[C@@H](O)[C@@H]1O; Mpa = O=C(O)CCS

Experiments:
[1] = Ratio of methyl alpha-D-mannoside IC50 to compound IC50 for binding affinity to Concanavalin A
Outline: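 Relative potency is IC50 of methyl α-D-mannoside divided by inhibitor IC50. The reference is measured under the same conditions on the same plate by enhanced-sensitivity ELLA, and reference IC50 values are corrected to a common experimental value.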

[2] = Displacement of yeast mannan from Concanavalin A by Enzyme-linked lectin assay
Outline: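 Enhanced-sensitivity ELLA. Yeast mannan (10 µg/mL in PBS with CaCl2 and MnCl2) is coated overnight on plates and blocked 1 h at 37 °C with PBS containing 10 mg/mL BSA. Two-fold serial dilutions of inhibitor are preincubated 1 h at 37 °C with biotinylated Con A (5 µg/mL), transferred to the plates and incubated 1 h at 37 °C. Preformed Neutravidin–biotin-HRP is added for 1 h, then ABTS/H2O2 at pH 4.0. A415 is read after 5 min. IC50 is taken at 50% inhibition, at least triplicate.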

[3] = Ratio of methyl alpha-D-mannoside IC50 to compound IC50 for binding affinity to Concanavalin A per carbohydrate moiety
Outline: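 Valency-normalised relative potency is IC50 of methyl α-D-mannoside divided by (inhibitor IC50 × n), where n is the number of mannose units. The reference IC50 is measured on the same plate by enhanced-sensitivity ELLA.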

SMILES	Ratio IC50 [1]	IC50 [2] [µM]	Ratio IC50 [3]
CO[C@H]1O[C@H](CO)[C@@H](O)[C@H](O)[C@@H]1O	1	1320	1
NC(=O)[C@H](CCCCNC(=O)[C@H](CO)NC(=O)[C@H](CCCCNC(=O)[C@H](Cc1ccc(O)cc1)NC(=O)CCS[C@@H]1O[C@@H](CO)[C@H](O)[C@@H](O)[C@H]1O)NC(=O)[C@H](Cc1ccc(O)cc1)NC(=O)CCS[C@H]1O[C@H](CO)[C@@H](O)[C@H](O)[C@@H]1O)NC(=O)[C@H](CO)NC(=O)[C@H](CCCCNC(=O)[C@H](Cc1ccc(O)cc1)NC(=O)CCS[C@H]1O[C@H](CO)[C@@H](O)[C@H](O)[C@@H]1O)NC(=O)[C@H](Cc1ccc(O)cc1)NC(=O)CCS[C@H]1O[C@H](CO)[C@@H](O)[C@H](O)[C@@H]1O	20.6	64	5.2
O=[N+]([O-])c1ccc(O[C@H]2O[C@H](CO)[C@@H](O)[C@H](O)[C@@H]2O)cc1	2.1	644	2.1
NC(=O)[C@H](CCCCNC(=O)[C@H](CCCCNC(=O)[C@H](CCCCNC(=O)[C@H](Cc1ccc(O)cc1)NC(=O)CCS[C@H]1O[C@H](CO)[C@@H](O)[C@H](O)[C@@H]1O)NC(=O)[C@H](Cc1ccc(O)cc1)NC(=O)CCS[C@@H]1O[C@@H](CO)[C@H](O)[C@@H](O)[C@H]1O)NC(=O)[C@H](CCCCNC(=O)[C@H](Cc1ccc(O)cc1)NC(=O)CCS[C@@H]1O[C@@H](CO)[C@H](O)[C@@H](O)[C@H]1O)NC(=O)[C@H](Cc1ccc(O)cc1)NC(=O)CCS[C@@H]1O[C@@H](CO)[C@H](O)[C@@H](O)[C@H]1O)NC(=O)[C@H](CCCCNC(=O)[C@H](CCCCNC(=O)[C@H](Cc1ccc(O)cc1)NC(=O)CCS[C@@H]1O[C@@H](CO)[C@H](O)[C@@H](O)[C@H]1O)NC(=O)[C@H](Cc1ccc(O)cc1)NC(=O)CCS[C@H]1O[C@H](CO)[C@@H](O)[C@H](O)[C@@H]1O)NC(=O)[C@H](CCCCNC(=O)[C@H](Cc1ccc(O)cc1)NC(=O)CCS[C@H]1O[C@H](CO)[C@@H](O)[C@H](O)[C@@H]1O)NC(=O)[C@H](Cc1ccc(O)cc1)NC(=O)CCS[C@H]1O[C@H](CO)[C@@H](O)[C@H](O)[C@@H]1O	455	2.9	57
N=C(N)NCCC[C@H](NC(=O)[C@H](CCCCNC(=O)[C@H](CCCCNC(=O)[C@H](Cc1ccc(O)cc1)NC(=O)CCS[C@H]1O[C@H](CO)[C@@H](O)[C@H](O)[C@@H]1O)NC(=O)[C@H](Cc1ccc(O)cc1)NC(=O)CCS[C@@H]1O[C@@H](CO)[C@H](O)[C@@H](O)[C@H]1O)NC(=O)[C@H](CCCCNC(=O)[C@H](Cc1ccc(O)cc1)NC(=O)CCS[C@H]1O[C@H](CO)[C@@H](O)[C@H](O)[C@@H]1O)NC(=O)[C@H](Cc1ccc(O)cc1)NC(=O)CCS[C@@H]1O[C@@H](CO)[C@H](O)[C@@H](O)[C@H]1O)C(N)=O	21.3	62	5.3
NC(=O)[C@H](CSSC[C@H](NC(=O)[C@H](CCCCNC(=O)[C@H](CCCCNC(=O)[C@H](Cc1ccc(O)cc1)NC(=O)CCS[C@H]1O[C@H](CO)[C@@H](O)[C@H](O)[C@@H]1O)NC(=O)[C@H](Cc1ccc(O)cc1)NC(=O)CCS[C@@H]1O[C@@H](CO)[C@H](O)[C@@H](O)[C@H]1O)NC(=O)[C@H](CCCCNC(=O)[C@H](Cc1ccc(O)cc1)NC(=O)CCS[C@H]1O[C@H](CO)[C@@H](O)[C@H](O)[C@@H]1O)NC(=O)[C@H](Cc1ccc(O)cc1)NC(=O)CCS[C@@H]1O[C@@H](CO)[C@H](O)[C@@H](O)[C@H]1O)C(N)=O)NC(=O)[C@H](CCCCNC(=O)[C@H](CCCCNC(=O)[C@H](Cc1ccc(O)cc1)NC(=O)CCS[C@H]1O[C@H](CO)[C@@H](O)[C@H](O)[C@@H]1O)NC(=O)[C@H](Cc1ccc(O)cc1)NC(=O)CCS[C@@H]1O[C@@H](CO)[C@H](O)[C@@H](O)[C@H]1O)NC(=O)[C@H](CCCCNC(=O)[C@H](Cc1ccc(O)cc1)NC(=O)CCS[C@H]1O[C@H](CO)[C@@H](O)[C@H](O)[C@@H]1O)NC(=O)[C@H](Cc1ccc(O)cc1)NC(=O)CCS[C@@H]1O[C@@H](CO)[C@H](O)[C@@H](O)[C@H]1O	660	2	83
NC(=O)[C@H](CCCCNC(=O)[C@H](CCC(=O)O)NC(=O)[C@H](CCCCNC(=O)[C@H](Cc1ccc(O)cc1)NC(=O)CCS[C@@H]1O[C@@H](CO)[C@H](O)[C@@H](O)[C@H]1O)NC(=O)[C@H](Cc1ccc(O)cc1)NC(=O)CCS[C@H]1O[C@H](CO)[C@@H](O)[C@H](O)[C@@H]1O)NC(=O)[C@H](CCC(=O)O)NC(=O)[C@H](CCCCNC(=O)[C@H](Cc1ccc(O)cc1)NC(=O)CCS[C@H]1O[C@H](CO)[C@@H](O)[C@H](O)[C@@H]1O)NC(=O)[C@H](Cc1ccc(O)cc1)NC(=O)CCS[C@H]1O[C@H](CO)[C@@H](O)[C@H](O)[C@@H]1O	22	60	5.5
NC(=O)[C@H](CSSC[C@H](NC(=O)[C@H](Cc1ccc(O)cc1)NC(=O)CCS[C@H]1O[C@H](CO)[C@@H](O)[C@H](O)[C@@H]1O)C(N)=O)NC(=O)[C@H](Cc1ccc(O)cc1)NC(=O)CCS[C@H]1O[C@H](CO)[C@@H](O)[C@H](O)[C@@H]1O (I: [Mpa](αMan)-Tyr-Cys-NH2 / II: [Mpa](αMan)-Tyr-Cys-NH2; disulfide I:3-II:3)	12.7	104	6.4

Further lines, results first:

Ratio IC50 [1]	IC50 [2] [µM]	Ratio IC50 [3]	SMILES
8.8	150	4.4	NC(=O)[C@H](CCCCNC(=O)[C@H](Cc1ccc(O)cc1)NC(=O)CCS[C@H]1O[C@H](CO)[C@@H](O)[C@H](O)[C@@H]1O)NC(=O)[C@H](Cc1ccc(O)cc1)NC(=O)CCS[C@@H]1O[C@@H](CO)[C@H](O)[C@@H](O)[C@H]1O
25.4	52	6.4	NC(=O)[C@H](CCCCNC(=O)[C@H](CCCCNC(=O)[C@H](Cc1ccc(O)cc1)NC(=O)CCS[C@H]1O[C@H](CO)[C@@H](O)[C@H](O)[C@@H]1O)NC(=O)[C@H](Cc1ccc(O)cc1)NC(=O)CCS[C@@H]1O[C@@H](CO)[C@H](O)[C@@H](O)[C@H]1O)NC(=O)[C@H](CCCCNC(=O)[C@H](Cc1ccc(O)cc1)NC(=O)CCS[C@H]1O[C@H](CO)[C@@H](O)[C@H](O)[C@@H]1O)NC(=O)[C@H](Cc1ccc(O)cc1)NC(=O)CCS[C@@H]1O[C@@H](CO)[C@H](O)[C@@H](O)[C@H]1O
0.13	10500	0.13	OC[C@H]1OC(O)[C@@H](O)[C@@H](O)[C@@H]1O (stereo partly drawn) [D-MANNOSE]
14.3	92	3.6	N=C(N)NCCC[C@H](NC(=O)[C@H](CCCCNC(=O)[C@H](Cc1ccc(O)cc1)NC(=O)CCS[C@@H]1O[C@@H](CO)[C@H](O)[C@@H](O)[C@H]1O)NC(=O)[C@H](Cc1ccc(O)cc1)NC(=O)CCS[C@H]1O[C@H](CO)[C@@H](O)[C@H](O)[C@@H]1O)C(=O)NCCCC[C@H](NC(=O)[C@H](CCCNC(=N)N)NC(=O)[C@H](CCCCNC(=O)[C@H](Cc1ccc(O)cc1)NC(=O)CCS[C@H]1O[C@H](CO)[C@@H](O)[C@H](O)[C@@H]1O)NC(=O)[C@H](Cc1ccc(O)cc1)NC(=O)CCS[C@H]1O[C@H](CO)[C@@H](O)[C@H](O)[C@@H]1O)C(N)=O
25.4	52	6.4	NC(=O)[C@H](CSSC[C@H](NC(=O)[C@H](CCCCNC(=O)[C@H](Cc1ccc(O)cc1)NC(=O)CCS[C@H]1O[C@H](CO)[C@@H](O)[C@H](O)[C@@H]1O)NC(=O)[C@H](Cc1ccc(O)cc1)NC(=O)CCS[C@@H]1O[C@@H](CO)[C@H](O)[C@@H](O)[C@H]1O)C(N)=O)NC(=O)[C@H](CCCCNC(=O)[C@H](Cc1ccc(O)cc1)NC(=O)CCS[C@H]1O[C@H](CO)[C@@H](O)[C@H](O)[C@@H]1O)NC(=O)[C@H](Cc1ccc(O)cc1)NC(=O)CCS[C@@H]1O[C@@H](CO)[C@H](O)[C@@H](O)[C@H]1O
24	55	6	NC(=O)[C@H](CO)NC(=O)[C@H](CCCCNC(=O)[C@H](CCCCNC(=O)[C@H](Cc1ccc(O)cc1)NC(=O)CCS[C@H]1O[C@H](CO)[C@@H](O)[C@H](O)[C@@H]1O)NC(=O)[C@H](Cc1ccc(O)cc1)NC(=O)CCS[C@@H]1O[C@@H](CO)[C@H](O)[C@@H](O)[C@H]1O)NC(=O)[C@H](CCCCNC(=O)[C@H](Cc1ccc(O)cc1)NC(=O)CCS[C@H]1O[C@H](CO)[C@@H](O)[C@H](O)[C@@H]1O)NC(=O)[C@H](Cc1ccc(O)cc1)NC(=O)CCS[C@@H]1O[C@@H](CO)[C@H](O)[C@@H](O)[C@H]1O
14.2	93	3.6	NC(=O)[C@H](CCC(=O)O)NC(=O)[C@H](CCCCNC(=O)[C@H](CCCCNC(=O)[C@H](Cc1ccc(O)cc1)NC(=O)CCS[C@H]1O[C@H](CO)[C@@H](O)[C@H](O)[C@@H]1O)NC(=O)[C@H](Cc1ccc(O)cc1)NC(=O)CCS[C@@H]1O[C@@H](CO)[C@H](O)[C@@H](O)[C@H]1O)NC(=O)[C@H](CCCCNC(=O)[C@H](Cc1ccc(O)cc1)NC(=O)CCS[C@H]1O[C@H](CO)[C@@H](O)[C@H](O)[C@@H]1O)NC(=O)[C@H](Cc1ccc(O)cc1)NC(=O)CCS[C@@H]1O[C@@H](CO)[C@H](O)[C@@H](O)[C@H]1O
